Measurements from paper PMC6287576 (International Journal for Parasitology: Drugs and Drug …, 2018).
Converted amounts (≈) assume the structure as drawn. Where a name gives a salt, the structure may show the parent alone.

Assays:
[1] = system: recombinant A. suum N-AChR; conditions: ref Zheng et al., 2017; cited from earlier work
[2] = biological target: T1, C. elegans N-AChR (ACR-16) (Caenorhabditis elegans, UniProt P48180); assay: Two-electrode voltage-clamp, Cel-N-AChR in Xenopus oocytes; assay type: cell-based; conditions: for Hill slope: Cel N-AChR
T1 sequence (P48180 20-498): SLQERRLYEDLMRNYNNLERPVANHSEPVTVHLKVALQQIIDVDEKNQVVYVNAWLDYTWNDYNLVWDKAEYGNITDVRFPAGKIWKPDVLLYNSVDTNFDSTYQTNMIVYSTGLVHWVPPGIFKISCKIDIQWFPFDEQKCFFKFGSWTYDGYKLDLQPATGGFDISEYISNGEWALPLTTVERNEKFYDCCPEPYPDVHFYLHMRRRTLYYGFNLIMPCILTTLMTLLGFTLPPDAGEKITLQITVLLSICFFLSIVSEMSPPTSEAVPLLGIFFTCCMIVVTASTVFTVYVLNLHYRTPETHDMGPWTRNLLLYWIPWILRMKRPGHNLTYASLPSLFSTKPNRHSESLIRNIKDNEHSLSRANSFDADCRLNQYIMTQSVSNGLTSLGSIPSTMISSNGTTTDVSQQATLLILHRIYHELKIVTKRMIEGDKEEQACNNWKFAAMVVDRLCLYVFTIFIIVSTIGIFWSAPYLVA

[3] = biological target: T2, P. equorum N-AChR (ACR-16) (Parascaris equorum, UniProt A0A3S9VMQ8); assay: Two-electrode voltage-clamp, Peq-N-AChR in Xenopus oocytes; assay type: cell-based; conditions: for Hill slope: Peq N-AChR; for current elicited by perfusion: Peq-N-AChR, 100 μM
T2 sequence (A0A3S9VMQ8 25-504): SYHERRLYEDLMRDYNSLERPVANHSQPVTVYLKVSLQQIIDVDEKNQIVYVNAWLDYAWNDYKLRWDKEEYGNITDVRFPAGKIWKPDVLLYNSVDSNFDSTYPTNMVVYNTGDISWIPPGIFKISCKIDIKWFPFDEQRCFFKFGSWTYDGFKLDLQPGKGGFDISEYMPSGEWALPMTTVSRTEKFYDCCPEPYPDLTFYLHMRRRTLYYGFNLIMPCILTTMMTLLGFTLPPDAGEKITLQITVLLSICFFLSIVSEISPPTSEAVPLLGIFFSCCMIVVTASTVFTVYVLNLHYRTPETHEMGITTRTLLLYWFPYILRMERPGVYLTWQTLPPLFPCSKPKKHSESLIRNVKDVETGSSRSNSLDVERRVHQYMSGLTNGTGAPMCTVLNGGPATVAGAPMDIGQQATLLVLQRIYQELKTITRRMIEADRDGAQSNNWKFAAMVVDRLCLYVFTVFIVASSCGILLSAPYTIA

[4] = system: C. elegans acr-16 (ok789) mutant lacking N-AChR; assay: C. elegans paralysis assay, acr-16 mutant; parameters: species or system Caenorhabditis elegans; conditions: agar plate containing 31 mM drug, 15-60 min
H. contortus L-AChR-1 = assay: Two-electrode voltage-clamp, Hco-L-AChR-1 in Xenopus oocytes; assay type: cell-based, Haemonchus contortus; conditions: 100 μM
[5] = system: C. elegans lev-8 (ok1519) mutant lacking L-AChR; assay: C. elegans paralysis assay, lev-8 mutant; parameters: species or system Caenorhabditis elegans; conditions: agar plate containing 31 mM drug, 15-60 min
[6] = system: H. contortus L3 larvae, Lev/Pyr/Ivm multi-resistant Kokstad isolate; assay: Automated larval migration assay; parameters: species or system Haemonchus contortus; conditions: for IC50: Haemonchus contortus, read-out: IC50 (L3 migration, ALMA); for resistance factor between Kok and Wey: based on respective ALMA IC50 values
H. contortus L-AChR-2 = assay: Two-electrode voltage-clamp, Hco-L-AChR-2 in Xenopus oocytes; assay type: cell-based, Haemonchus contortus; conditions: 100 μM
[7] = system: C. elegans Bristol N2 (wild type); assay: C. elegans paralysis assay, N2; parameters: species or system Caenorhabditis elegans; conditions: agar plate containing 31 mM drug, 15-60 min
[8] = system: H. contortus L3 larvae, anthelmintic-susceptible Weybridge isolate; assay: Automated larval migration assay; conditions: Haemonchus contortus, read-out: IC50 (L3 migration, ALMA)
C. elegans L-AChR [9] = assay: Two-electrode voltage-clamp, Cel-L-AChR in Xenopus oocytes; assay type: cell-based, Caenorhabditis elegans; conditions: 100 μM
C. elegans L-AChR [10] = conditions: recombinant C. elegans L-AChR in Xenopus oocytes; ref Boulin et al., 2008; cited from earlier work
[11] = system: H. contortus Kokstad isolate (eggs); assay: Egg hatch assay, Kokstad isolate; parameters: species or system Haemonchus contortus; conditions: triplicate
Summary of the method: (§1)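 Benzimidazole test compound applied to eggs of each sheep-passaged isolate to establish benzimidazole susceptibility or resistance status. Method followed a published egg hatch protocol. ED50 reported in μg/ml, from triplicate tests.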

[12] = system: H. contortus Weybridge isolate (eggs); assay: Egg hatch assay, Weybridge isolate; parameters: species or system Haemonchus contortus; conditions: triplicate
Summary of the method: as §1

Compound	EC50 [2] [µM]	Hill slope [2]	current elicited by perfusion ([2]; Cel-N-AChR, 100 μM)	Hill slope [3]	current elicited by perfusion [3]	effect on motility (paralysis) [4]	response of oocytes (H. contortus L-AChR-1)	effect on motility (paralysis) [5]	IC50 [6] [µM]	response of oocytes (H. contortus L-AChR-2)	effect on motility (paralysis) [7]	IC50 [8] [µM]	response of oocytes (C. elegans L-AChR [9])	resistance factor between Kok and Wey [6]	also measured
C#Cc1cncc([C@@H]2CCCCN2)c1 [(S)-5-ethynyl-anabasine]															agonist potency [1]: higher agonist potency than other nicotine alkaloids
CC(=O)OCC[N+](C)(C)C [Acetylcholine, Acetylcholine chloride]	22 ± 1.2	2.1 ± 0.4	robust currents in the μA range	2.0 ± 0.2	robust currents in the μA range										
c1cncc([C@@H]2CCCCN2)c1 [Anabasine, anabasine]	27.5 ± 0.9	2.4 ± 0.4	very similar currents as for Nic	1.8 ± 0.2	very similar currents as for Nic	significantly less sensitive	failed to induce significant response	affected	141 ± 6.9	very small currents on few oocytes	affected	179 ± 7.9	failed to induce significant response		EC50 [3]: 1.7 ± 0.1 µM
c1ccc([C@H]2CN3CCSC3=N2)cc1 [Levamisole, (−)-tetramisole hydrochloride]									14 ± 0.35			1.14 ± 0.03		12.3	sensitivity of recombinant receptor (C. elegans L-AChR [10]): sensitive
CN1CCC[C@H]1c1cccnc1 [Nicotine, (−)-nicotine hydrogen tartrate]	15.1 ± 1.3	2.2 ± 0.2		1.7 ± 0.2		significantly less sensitive	failed to induce significant response	affected	1170 ± 67.7	responded robustly	affected	611 ± 55.1	failed to induce significant response		% of ACh response ([2]; Cel-N-AChR, 100 μM): 79.5 ± 7.5%; EC50 [3]: 2.9 ± 0.5 µM; Emax at 100 µM ([3]; read-out: % of ACh response): 96.6 ± 9.2%; sensitivity of recombinant receptor (C. elegans L-AChR [10]): insensitive
CN1CCCN=C1/C=C/c1cccs1 [Pyrantel, pyrantel citrate]									18.5 ± 1.32			0.77 ± 0.01		23.9	
c1ccc2[nH]c(-c3cscn3)nc2c1 [TBZ, thiabendazole]															ED50 (egg hatch assay) [11]: 0.437 ± 0.205 µg/mL (≈ 2.17 µM); ED50 (egg hatch assay) [12]: 0.024 ± 0.001 µg/mL (≈ 0.119 µM)
(±)-nornicotine		2.7 ± 0.4	very similar currents as for Nic	1.9 ± 0.3	very similar currents as for Nic	significantly less sensitive	failed to induce significant response	affected		very small currents on few oocytes	affected		failed to induce significant response		
ivermectin														15.1	
